Results taken from ChEMBL document CHEMBL1138564, “Microwave-induced synthesis and anti-microbial activities of 7,10,11,12-tetrahydrobenzo[c]acridin-8(9H)-one derivatives” (2009).
≈ marks a conversion by molar mass, not a printed value. Calls of active or inactive are those of the source. The calls are words filed in the database; no cut-off is given here.

Experiments:
Pseudomonas aeruginosa [1] = assay: Antimicrobial activity against Pseudomonas aeruginosa NCIM 2200 at 1000 ug/disk after 24 hrs by disk diffusion method; assay type: functional
Method in brief: (§1)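 Disc diffusion on Mueller–Hinton agar. 100 µl of bacterial suspension at 10⁸ CFU/ml is spread on the plate. Discs carry test compounds at two loadings, dissolved in DMSO; DMSO alone serves as negative control. Ofloxacin disc is the positive reference. Plates are incubated at 37 °C for 24 h, and the inhibition zone diameter is measured.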

Aspergillus flavus = assay: Antimicrobial activity against Aspergillus flavus NCIM 902 at 1000 ug/disk after 72 hrs by disk diffusion method; assay type: functional; conditions: NCIM 902, 72 h, read-out: DIZ
Method in brief: (§2)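 Disc diffusion on Sabouraud's dextrose agar. 100 µl of fungal suspension at 10⁶ CFU/ml is spread on the plate. Discs carry test compounds at two loadings in DMSO; DMSO alone is the negative control. Clotrimazole disc is the positive reference. Plates are incubated at 27 °C for 72 h, and the zone of inhibition diameter is measured.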

Aspergillus niger = assay: Antimicrobial activity against Aspergillus niger NCIM 1196 at 1000 ug/disk after 72 hrs by disk diffusion method
Escherichia coli = assay: Antimicrobial activity against Escherichia coli NCIM 2065 after 24 hrs by serial dilution method; assay type: functional; conditions: NCIM 2065, 24 h
Method in brief: (§3)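 Broth dilution MIC in nutrient broth, run only for organisms found sensitive in disc diffusion. Compounds are two-fold serially diluted in 1 ml sterile broth per tube, spanning 3.9 to 1000. Inoculated tubes are incubated at 37 °C for 24 h.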

Pseudomonas aeruginosa [2] = assay: Antimicrobial activity against Pseudomonas aeruginosa NCIM 2200 at 500 ug/disk after 24 hrs by disk diffusion method; assay type: functional
Method in brief: (§4)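 Disc diffusion. 100 µl of bacterial suspension at 10⁸ CFU/ml was spread on Mueller–Hinton agar. Discs loaded with test compound dissolved in DMSO were placed on the lawn, with a DMSO-only disc as negative control. Plates were incubated at 37 °C for 24 h, and the inhibition zone diameter was measured.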

Aspergillus parasiticus [3] = assay: Antimicrobial activity against Aspergillus parasiticus NCIM 904 at 1000 ug/disk after 72 hrs by disk diffusion method; assay type: functional; conditions: NCIM 904, 72 h, read-out: DIZ; method in brief: as §2
Aspergillus parasiticus [4] = assay: Antimicrobial activity against Aspergillus parasiticus NCIM 904 after 72 hrs by serial dilution method; assay type: functional; conditions: NCIM 904, 72 h
Method in brief: (§5)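 MIC by broth dilution in Sabouraud's dextrose broth, only for fungi sensitive in disc diffusion. Two-fold serial dilutions of compounds are made in 1 ml broth per tube, range 3.9 to 1000. Inoculated tubes are incubated at 27 °C for 72 h.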

Bacillus cereus [5] = assay: Antimicrobial activity against Bacillus cereus NCIM 2155 after 24 hrs by serial dilution method; assay type: functional; conditions: NCIM 2155, 24 h; method in brief: as §3
Rhodotorula mucilaginosa [6] = assay: Antimicrobial activity against Rhodotorula rubra NCIM 3174 at 500 ug/disk after 72 hrs by disk diffusion method; assay type: functional; conditions: NCIM 3174, 72 h, read-out: DIZ
Method in brief: (§6)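 Fungal disc diffusion. 100 µl of suspension at 10⁶ CFU/ml was spread on Sabouraud's dextrose agar. Discs carrying test compound in DMSO were applied, with a DMSO-only disc as negative control. Plates were incubated at 27 °C for 72 h, and the zone of inhibition diameter was measured.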

Aspergillus fumigatus [7] = assay: Antimicrobial activity against Aspergillus fumigatus NCIM 902 after 72 hrs by serial dilution method; assay type: functional; conditions: NCIM 902, 72 h; method in brief: as §5
[8] = system: Rhodococcus corynebacterioides; assay: Antimicrobial activity against Corynebacterium rubrum NCIM 2252 at 1000 ug/disk after 24 hrs by disk diffusion method; assay type: functional; conditions: Rhodococcoides corynebacterioides; method in brief: as §1
Aspergillus fumigatus [9] = assay: Antimicrobial activity against Aspergillus fumigatus NCIM 902 at 1000 ug/disk after 72 hrs by disk diffusion method; assay type: functional; conditions: NCIM 902, 72 h, read-out: DIZ; method in brief: as §2
Bacillus subtilis = assay: Antimicrobial activity against Bacillus subtilis NCIM 2063 after 24 hrs by serial dilution method; assay type: functional; conditions: NCIM 2063, 24 h; method in brief: as §3
Aliivibrio fischeri [10] = assay: Antimicrobial activity against Vibrio fischeri NCIM 2154 at 500 ug/disk after 24 hrs by disk diffusion method; assay type: functional; method in brief: as §4
Aliivibrio fischeri [11] = assay: Antimicrobial activity against Vibrio fischeri NCIM 2154 at 1000 ug/disk after 24 hrs by disk diffusion method; assay type: functional; method in brief: as §4
Trichoderma viride [12] = assay: Antimicrobial activity against Trichoderma viride NCIM 1195 after 72 hrs by serial dilution method; assay type: functional; conditions: NCIM 1195, 72 h
Method in brief: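 MIC by broth dilution in Sabouraud's dextrose broth, run only on fungi found sensitive in the disc assay. Twofold serial dilutions were made in 1 ml broth per tube, covering 3.9 to 1000. Inoculated tubes were incubated at 27 °C for 72 h.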

Rhodotorula mucilaginosa [13] = assay: Antimicrobial activity against Rhodotorula rubra NCIM 3174 at 1000 ug/disk after 72 hrs by disk diffusion method; assay type: functional; conditions: NCIM 3174, 72 h, read-out: DIZ; method in brief: as §6
[14] = system: Rhodococcus corynebacterioides; assay: Antimicrobial activity against Corynebacterium rubrum NCIM 2252 at 500 ug/disk after 24 hrs by disk diffusion method; assay type: functional; conditions: Rhodococcoides corynebacterioides; method in brief: as §1
Salmonella typhimurium = assay: Antimicrobial activity against Salmonella Typhimurium NCIM 2501 at 1000 ug/disk after 24 hrs by disk diffusion method; assay type: functional; conditions: Salmonella enterica subsp. enterica serovar Typhimurium; method in brief: as §4
Penicillium chrysogenum = assay: Antimicrobial activity against Penicillium chrysogenum NCIM 707 at 500 ug/disk after 72 hrs by disk diffusion method; assay type: functional; method in brief: as §2
Bacillus cereus [15] = assay: Antimicrobial activity against Bacillus cereus NCIM 2155 at 500 ug/disk after 24 hrs by disk diffusion method; assay type: functional; conditions: NCIM 2155, 24 h, read-out: DIZ; method in brief: as §1
Trichoderma viride [16] = assay: Antimicrobial activity against Trichoderma viride NCIM 1195 at 1000 ug/disk after 72 hrs by disk diffusion method; assay type: functional; conditions: NCIM 1195, 72 h, read-out: DIZ; method in brief: as §6

In the case of `O=C1CCCC2=C1C(c1ccccc1)c1ccc3ccccc3c1N2` (configuration not stated), the “diameter of the inhibition zone (DIZ)” value (Pseudomonas aeruginosa [1]) is reported as “inactive”, the zone of inhibition at 1000 µg/disc (Aspergillus flavus) is reported as 10 mm and the “diameter of the inhibition zone (DIZ)” value (Aspergillus niger) is reported as “inactive”. For the same compound, the MIC (Escherichia coli) was 125 µg/mL (≈ 384 µM), the “diameter of the inhibition zone (DIZ)” value (Pseudomonas aeruginosa [2]) was “inactive” and the zone of inhibition at 1000 µg/disc (Aspergillus parasiticus [3]) was 9 mm. For the same compound, the MIC (Aspergillus parasiticus [4]) was 62.5 µg/mL (≈ 192 µM), the MIC (Bacillus cereus [5]) was 125 µg/mL (≈ 384 µM) and the zone of inhibition at 500 µg/disc (Rhodotorula mucilaginosa [6]) was 8 mm. The MIC (Aspergillus fumigatus [7]) was 62.5 µg/mL (≈ 192 µM), the “diameter of the inhibition zone (DIZ)” value [8] was “inactive” and the zone of inhibition at 1000 µg/disc (Aspergillus fumigatus [9]) was 11 mm. The MIC (Bacillus subtilis) was 62.5 µg/mL (≈ 192 µM), the “diameter of the inhibition zone (DIZ)” value (Aliivibrio fischeri [10]) was “inactive” and the “diameter of the inhibition zone (DIZ)” value (Aliivibrio fischeri [11]) was “inactive”. For the same compound, the MIC (Trichoderma viride [12]) was 31.2 µg/mL (≈ 95.9 µM), the zone of inhibition at 1000 µg/disc (Rhodotorula mucilaginosa [13]) was 12 mm and the “diameter of the inhibition zone (DIZ)” value [14] was “inactive”. For the same compound, the “diameter of the inhibition zone (DIZ)” value (Salmonella typhimurium) was “inactive”, the “diameter of the inhibition zone (DIZ)” value (Penicillium chrysogenum) was “inactive” and the zone of inhibition at 500 µg/disc (Bacillus cereus [15]) was 8 mm. For the same compound, the zone of inhibition at 1000 µg/disc (Trichoderma viride [16]) was 12 mm.
